Converted amounts (≈) assume the structure as drawn. “Also recorded” adds a separate entry of the source.
Experiments:
[1] = Cytotoxicity towards HL-60 cells in the antioxidant assay; assay type: cell-based; conditions: human, HL-60 promyelocytic leukemia cells
Cytotoxicity [2] = assay type: cell-based; conditions: human, BT-549 breast ductal carcinoma cells
Summary of the method: (§1)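 Anti-proliferative assay run alongside four human tumour lines (SK-MEL, KB, BT-549, SK-OV-3) and two noncancerous kidney lines (Vero, LLC-PK11). Doxorubicin served as the positive control.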

Phomopsis obscurans = experiment: Antifungal broth dilution microbioassay, Phomopsis obscurans; assay type: cell-based
Summary of the method: (§2)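 Broth microdilution adapted from the NCCLS M27-A yeast method for conidia-forming filamentous plant-pathogenic fungi. The commercial fungicide captan served as the internal standard in every assay. Means were compared by SAS analysis of variance with Fisher's protected LSD. For P. viticola and P. obscurans, activity was read at 120 and 144 h of incubation.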

Cytotoxicity [3] = assay type: cell-based; conditions: African green monkey, Vero kidney fibroblasts
Summary of the method: as §1

[4] = Cytotoxicity to RAW 264.7 cells in the iNOS assay; assay type: cell-based, mouse; conditions: mouse, RAW 264.7 macrophages
Cytotoxicity [5] = assay type: cell-based; conditions: human, SK-OV-3 ovary carcinoma cells
Summary of the method: as §1

[6] = tested on: adult A. aegypti female mosquitoes; experiment: Adult mosquito topical toxicity assay; assay type: in vivo; conditions: for Adult mosquito mortality rate ± SD: topical, 3.12 μg per insect, acetone/DMSO control gave 5.8±1.8%
Cytotoxicity [7] = assay type: cell-based; conditions: human, KB oral epidermal carcinoma cells
Summary of the method: as §1

Cytotoxicity [8] = assay type: cell-based; conditions: human, SK-MEL malignant melanoma cells
Summary of the method: as §1

Cytotoxicity [9] = assay type: cell-based; conditions: pig, LLC-PK11 kidney epithelial cells
Summary of the method: as §1

RAW 264.7 cells = experiment: Cytotoxicity to RAW 264.7 cells in the iNOS assay; assay type: cell-based, mouse; conditions: RAW 264.7 cells, same assay
Phomopsis viticola = experiment: Antifungal broth dilution microbioassay, Phomopsis viticola; assay type: cell-based
Summary of the method: as §2

mosquito larvae = experiment: Mosquito larvae toxicity bioassay; assay type: in vivo; conditions: Figure 4
Summary of the method: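 Larval toxicity bioassay, run in triplicate. Controls were untreated, DMSO-acetone carrier, and permethrin as the positive control.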

Botrytis cinerea = experiment: Antifungal broth dilution microbioassay, Botrytis cinerea; assay type: cell-based
Summary of the method: as §2

[10] = homologous standards for the HPLC regression; cited from earlier work
[11] = 120 and 144 h (from 120 to 144 h)
[12] = at the highest concentrations, Figure 2D

Row | SMILES | IC50 [1] [µg/mL] | IC50 (Cytotoxicity [2]) [µg/mL] | Antifungal activity against P. obscurans (Phomopsis obscurans; [11]) | IC50 (Cytotoxicity [3]) [µg/mL] | IC50 [4] [µg/mL] | IC50 (Cytotoxicity [5]) [µg/mL] | Adult mosquito mortality rate ± SD [6] | IC50 (Cytotoxicity [7]) [µg/mL] | IC50 (Cytotoxicity [8]) [µg/mL] | IC50 (Cytotoxicity [9]) [µg/mL] | Inhibition of iNOS activity (NO production) in RAW 264.7 cells IC50 Cytotoxicity (RAW 264.7 cells) | Antifungal activity against P. viticola (Phomopsis viticola; 144 h of incubation) | Antifungal activity against P. obscurans (Phomopsis obscurans; 144 h of incubation) | Toxicity to mosquito larvae (mosquito larvae) | Antifungal activity against P. obscurans (Phomopsis obscurans; 120 h) | Growth inhibition of B. cinerea (Botrytis cinerea; 48 h) | Growth inhibition of B. cinerea (Botrytis cinerea; 72 h) | Antifungal activity against P. viticola (Phomopsis viticola; [12]) | Adult mosquito mortality ([6]; 6.25 μg/mosquito, positive standard) [%] | log P (known constants of standards) [10]
1 | CC(C)/C=C/c1c(O)cc(/C=C/c2ccc(O)c(O)c2)cc1O [Compound 1, arachidin-1] | 5.2 (≈ 16.6 µM) | 4.8 (≈ 15.4 µM) | did not exhibit any activity | 12 (≈ 38.4 µM) | 8.3 (≈ 26.6 µM) | 14.5 (≈ 46.4 µM) | marginally active | 4.8 (≈ 15.4 µM) | 15 (≈ 48 µM) | 2.8 (≈ 8.96 µM) |  |  |  |  |  |  |  |  |  | 
2 | CC(C)=CCc1c(O)cc(/C=C/c2ccc(O)cc2)cc1O [Compound 2, arachidin-2] | 16 (≈ 54 µM) | 7.5 (≈ 25.3 µM) | did not exhibit any activity | 13.5 (≈ 45.6 µM) | > 25 | > 25 |  | 22.5 (≈ 75.9 µM) | 20 (≈ 67.5 µM) | 13.5 (≈ 45.6 µM) | no cytotoxicity |  |  |  |  |  |  |  |  | 
3 | CC(C)/C=C/c1c(O)cc(/C=C/c2ccc(O)cc2)cc1O [Compound 3, arachidin-3] | > 25 | > 25 | did not exhibit any activity | > 25 | > 25 | > 25 |  | > 25 | > 25 | > 25 | no cytotoxicity |  |  |  |  |  |  |  |  | 
4 | CC(C)=CCc1c(O)cc(/C=C/c2ccccc2)cc1O [Compound 5, chiricanine A] | 19 (≈ 67.8 µM) | > 25 | highest levels of inhibition | > 25 | 13 (≈ 46.4 µM) | > 25 | 6.7±5.8% | > 25 | 20 (≈ 71.3 µM) | 19.5 (≈ 69.6 µM) |  | more fungicidal | more fungicidal; also recorded: very high | significantly lower toxicity |  |  |  |  |  | 
5 | CC(C)(O)C(O)Cc1cc(/C=C/c2cc(O)cc(O)c2)ccc1O (stereo not drawn) [Compound 7, arahypin-2] | > 25 | > 25 | highest levels of inhibition | > 25 | > 25 | > 25 | marginally active | > 25 | > 25 | > 25 |  |  | extremely low |  | very high |  |  |  |  | 
6 | CC(C)(O)C(O)Cc1c(O)cc(/C=C/c2ccc(O)cc2)cc1O (stereo not drawn) [Compound 8, arahypin-3] | > 25 | > 25 |  | > 25 | > 25 | > 25 | marginally active | > 25 | > 25 | > 25 |  |  |  |  |  |  |  |  |  | 
7 | CC(C)(O)C(O)Cc1c(O)cc(/C=C/c2ccccc2)cc1O (stereo not drawn) [Compound 9, arahypin-4] | > 31.3 | > 25 |  | > 25 | > 25 | > 25 | 10±0.0% | > 25 | > 25 | > 25 |  |  |  |  |  |  |  |  |  | 
8 | CC1(C)C=Cc2c(O)cc(/C=C/c3ccc(O)cc3)cc2O1 [Compound 10, arahypin-5] | 4.5 (≈ 15.3 µM) | > 25 |  | > 25 | 16 (≈ 54.4 µM) | > 25 | 5.8±1.8% | > 25 | 17.5 (≈ 59.5 µM) | 19.5 (≈ 66.2 µM) |  | more fungicidal | more fungicidal |  |  |  |  |  |  | 
9 | Oc1cc(O)cc(/C=C/c2ccccc2)c1 [Compound 11, pinosylvin] | 18 (≈ 84.8 µM) | 13 (≈ 61.2 µM) |  | 13 (≈ 61.2 µM) | 10.5 (≈ 49.5 µM) | 17 (≈ 80.1 µM) |  | 13.8 (≈ 65 µM) | 12.5 (≈ 58.9 µM) | 10.5 (≈ 49.5 µM) |  |  |  | significantly lower toxicity |  | minimal activity | no activity | essentially inactive |  | 
10 | Oc1ccc(/C=C/c2ccccc2)cc1O [Compound 12] | > 25 | > 25 |  | > 25 | > 25 | > 25 |  | > 25 | > 25 | > 25 |  |  |  |  |  | minimal activity | no activity | essentially inactive |  | 
11 | COc1cc(/C=C/c2ccc(O)cc2)cc(OC)c1 [Compound 21, pterostilbene] | 21 (≈ 81.9 µM) | > 25 |  | > 25 | > 25 | > 25 |  | > 25 | > 25 | > 25 | no cytotoxicity |  |  | highest activity; also recorded: somewhat greater activity |  |  |  |  |  | 
12 | CC(C)=CCC/C(C)=C/Cc1c(O)cc(/C=C/c2ccc(O)cc2O)cc1O [Compound 22, chlorophorin] | 25 (≈ 65.7 µM) | 20 (≈ 52.6 µM) |  | 15.5 (≈ 40.7 µM) | 9 (≈ 23.7 µM) | > 25 |  | > 25 | > 25 | 14.5 (≈ 38.1 µM) |  |  |  |  |  | very high growth inhibition values | very high growth inhibition values | appreciable activity |  | 
13 | COc1ccc(/C=C/c2cc(O)cc(O[C@@H]3O[C@H](CO)[C@@H](O)[C@H](O)[C@H]3O)c2)cc1O [Compound 23, rhapontin, reference compound] | 20 (≈ 47.6 µM) | > 25 |  | > 25 | > 25 | > 25 |  | > 25 | > 25 | > 25 |  |  |  | significantly lower toxicity |  |  | very high growth inhibition values |  |  | 
14 | Oc1ccc(/C=C/c2cc(O)cc(O)c2)cc1 [Compound 24, resveratrol, reference compound] | 8 (≈ 35 µM) | > 25 |  | > 25 | > 25 | > 25 |  | > 25 | > 25 | > 25 | no cytotoxicity |  |  | significantly lower toxicity |  | minimal activity | no activity | essentially inactive |  | 
15 | CC1(C)C(C=C(Cl)Cl)C1C(=O)OCc1cccc(Oc2ccccc2)c1 (stereo not drawn) [permethrin, reference compound] |  |  |  |  |  |  |  |  |  |  |  |  |  |  |  |  |  |  | 100 | 
16 | CCCc1ccccc1 [propylbenzene] |  |  |  |  |  |  |  |  |  |  |  |  |  |  |  |  |  |  |  | 3.69

— article PMC3063522 (Journal of agricultural and food chemistry, 2011)
